ChEMBL document CHEMBL3526081 (Drug Metab Dispos, 2011)

What was measured:
Liver microsome [1] = assay: Drug metabolism in beagle dog liver microsomes assessed as 1alpha-hydroxylcinobufagin formation at 100 uM at 37 degC after 30 mins by UFLC-ESI-MS analysis in presence of NADPH-generating system; format: ADME, Canis lupus familiaris; details: 0.5 h
Outline: (§1)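 Liver microsomes (0.3 mg protein/ml) incubated with 100 µM substrate at 37°C for 30 min, in 100 mM potassium phosphate pH 7.4 with NADPH-generating system (1 mM NADP+, 10 mM glucose 6-phosphate, 1 unit/ml G6PDH, 4 mM MgCl2). Acetonitrile ≤1% final. Stopped with ice-cold acetonitrile and centrifuged. Metabolites identified by UFLC-ESI-MS and quantified by UFLC-DAD at 294 nm against authentic standard curves.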

Liver microsome [2] = assay: Drug metabolism in beagle dog liver microsomes assessed as 5beta-hydroxylcinobufagin formation at 100 uM at 37 degC after 30 mins by UFLC-ESI-MS analysis in presence of NADPH-generating system; format: ADME, Canis lupus familiaris; details: 0.5 h; outline: as §1
Liver microsome [3] = assay: Drug metabolism in human liver microsomes assessed as 5beta-hydroxylcinobufagin formation at 100 uM at 37 degC after 30 mins by UFLC-ESI-MS analysis in presence of NADPH-generating system; format: ADME; details: 0.5 h
Outline: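 CB (100 µM; acetonitrile ≤1% final) was incubated with pooled HLM (0.3 mg/ml) plus NADPH-generating system (1 mM NADP+, 10 mM glucose 6-phosphate, 1 unit/ml G6PDH, 4 mM MgCl2) in pH 7.4 phosphate buffer at 37°C for 30 min. Products were identified by UFLC-ESI-MS and quantified by UFLC-DAD at 294 nm.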

[4] = Drug metabolism in Swiss-Hauschka (ICR) mouse liver microsomes assessed as dihydroxylcinobufagin formation at 100 uM at 37 degC after 30 mins by UFLC-ESI-MS analysis in presence of NADPH-generating system; format: ADME; details: 0.5 h; outline: as §1
Liver microsome [5] = assay: Drug metabolism in human liver microsomes assessed as 1alpha-hydroxylcinobufagin formation at 100 uM at 37 degC after 30 mins […] in presence of 1 uM ketoconazole CYP3A4 inhibitor; format: ADME; details: 0.5 h
Liver microsome [6] = assay: Drug metabolism in human liver microsomes assessed as 5beta-hydroxylcinobufagin formation at 100 uM at 37 degC after 30 mins by […] in presence of 1 uM ketoconazole CYP3A4 inhibitor; format: ADME; details: 0.5 h
Liver microsome [7] = assay: Drug metabolism in human liver microsomes assessed as 5beta-hydroxylcinobufagin formation at 100 uM at 37 degC after 30 mins by UFLC-ESI-MS analysis in presence of 10 uM furafylline CYP1A2 inhibitor; format: ADME; details: 0.5 h
Outline: (§2)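 Pooled human liver microsomes (10 donors, both sexes) in 100 mM potassium phosphate pH 7.4 were incubated with CB and a selective P450 inhibitor. Reaction was started with NADPH-generating system after 3 min preincubation at 37°C and stopped with ice-cold acetonitrile. Hydroxylated products were quantified by UFLC-DAD at 294 nm; three experiments in duplicate.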

Liver microsome [8] = assay: Drug metabolism in human liver microsomes assessed as 1alpha-hydroxylcinobufagin formation at 100 uM at 37 degC after 30 mins […] in presence of 2.5 uM 8-methoxypsoralen CYP2A6 inhibitor; format: ADME; details: 0.5 h
Liver microsome [9] = assay: Drug metabolism in human liver microsomes assessed as 1alpha-hydroxylcinobufagin formation at 100 uM at 37 degC after 30 mins […] in presence of 50 uM triethylenethiophosphoramide CYP2B6 inhibitor; format: ADME; details: 0.5 h
Liver microsome [10] = assay: Drug metabolism in human liver microsomes assessed as 1alpha-hydroxylcinobufagin formation at 100 uM at 37 degC after 30 mins by UFLC-ESI-MS analysis in presence of 10 uM quinidine CYP2D6 inhibitor; format: ADME; details: 0.5 h; outline: as §2
Liver microsome [11] = assay: Drug metabolism in beagle dog liver microsomes assessed as 1alpha-hydroxylcinobufagin formation at 100 uM at 37 degC after 30 mins by UFLC-ESI-MS analysis in presence of 10 uM furafylline CYP1A2 inhibitor; format: ADME, Canis lupus familiaris; details: 0.5 h
Outline: (§3)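 Chemical inhibition: selective P450 inhibitors (furafylline, sulfaphenazole, ketoconazole) added to liver microsome incubations in 100 mM potassium phosphate pH 7.4 with NADPH-generating system at 37°C. Hydroxylated metabolite formation quantified by UFLC at 294 nm against standards. Mean ± S.D. of three experiments in duplicate.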

[12] = Drug metabolism in Swiss-Hauschka (ICR) mouse liver microsomes assessed as 1alpha-hydroxylcinobufagin formation at 100 uM at 37 degC after 30 mins by UFLC-ESI-MS analysis in presence of 10 uM sulfaphenazole CYP2C9 inhibitor; format: ADME; details: 0.5 h; outline: as §3
Liver microsome [13] = assay: Drug metabolism in beagle dog liver microsomes assessed as 1alpha-hydroxylcinobufagin formation at 100 uM at 37 degC after 30 mins by UFLC-ESI-MS analysis in presence of 10 uM sulfaphenazole CYP2C9 inhibitor; format: ADME, Canis lupus familiaris; details: 0.5 h; outline: as §3
[14] = Drug metabolism in Swiss-Hauschka (ICR) mouse liver microsomes assessed as 1alpha-hydroxylcinobufagin formation at 100 uM at 37 degC after 30 mins by UFLC-ESI-MS analysis in presence of 1 uM ketoconazole CYP3A4 inhibitor; format: ADME; details: 0.5 h; outline: as §3
[15] = Drug metabolism in Swiss-Hauschka (ICR) mouse liver microsomes assessed as 1alpha-hydroxylcinobufagin formation at 100 uM at 37 degC after 30 mins by UFLC-ESI-MS analysis; format: ADME; details: 0.5 h, read-out: Km(app); outline: as §1
Liver microsome [16] = assay: Ratio of Vmax/Km in human liver microsomes assessed as 1alpha-hydroxylcinobufagin formation at 100 uM […] by UFLC-ESI-MS analysis; format: ADME; details: 0.5 h
[17] = Ratio of Vmax/Km in Colony-bred Chinese Bama minipig liver microsomes assessed as 1alpha-hydroxylcinobufagin formation at 100 uM […] by UFLC-ESI-MS analysis; format: ADME, Sus scrofa; details: pig, 0.5 h
Liver microsome [18] = assay: Drug metabolism in human liver microsomes assessed as 5beta-hydroxylcinobufaginn formation per mg of protein at 100 uM […] by UFLC-ESI-MS analysis; format: ADME; details: 0.5 h
[19] = Drug metabolism in Colony-bred Chinese Bama minipig liver microsomes assessed as 5beta-hydroxylcinobufaginn formation per mg of protein at 100 uM at 37 degC after 30 mins by UFLC-ESI-MS analysis; format: ADME, Sus scrofa; details: pig, 0.5 h; outline: as §1
Liver microsome [20] = assay: Drug metabolism in human liver microsomes assessed as 5beta-hydroxylcinobufaginn formation at 100 uM […] by UFLC-ESI-MS analysis; format: ADME; details: 0.5 h, read-out: Km(app)
Liver microsome [21] = assay: Ratio of Vmax/Km in human liver microsomes assessed as 5beta-hydroxylcinobufaginn formation at 100 uM at 37 degC […] by UFLC-ESI-MS analysis; format: ADME; details: 0.5 h
Liver microsome [22] = assay: Drug metabolism in human liver microsomes assessed as 1alpha-hydroxylcinobufagin formation per mg of protein at 100 uM at 37 degC […] by UFLC-ESI-MS analysis; format: ADME; details: 0.5 h
Liver microsome [23] = assay: Drug metabolism in beagle dog liver microsomes assessed as 1alpha-hydroxylcinobufagin formation per mg of protein at 100 uM at 37 degC after 30 mins by UFLC-ESI-MS analysis; format: ADME, Canis lupus familiaris; details: 0.5 h; outline: as §1
[24] = Drug metabolism in Swiss-Hauschka (ICR) mouse liver microsomes assessed as 1alpha-hydroxylcinobufagin formation per mg of protein at 100 uM at 37 degC after 30 mins by UFLC-ESI-MS analysis; format: ADME; details: 0.5 h; outline: as §1
Liver microsome [25] = assay: Ratio of Vmax/Km in beagle dog liver microsomes assessed as 5beta-hydroxylcinobufaginn formation at 100 uM […] by UFLC-ESI-MS analysis; format: ADME, Canis lupus familiaris; details: 0.5 h

Which results are given for CC(=O)O[C@H]1[C@H]2O[C@]23[C@@H]2CC[C@@H]4C[C@@H](O)CC[C@]4(C)[C@H]2CC[C@]3(C)[C@H]1c1ccc(=O)oc1 [CINOBUFAGIN]?
Drug metabolism (Liver microsome [1]): metabolite_detected; Drug metabolism (Liver microsome [2]): metabolite_detected; Drug metabolism (Liver microsome [3]): metabolite_detected; Drug metabolism [4]: metabolite_detected; Drug metabolism (Liver microsome [5]): metabolite_not_detected; Drug metabolism (Liver microsome [6]): metabolite_not_detected; Drug metabolism (Liver microsome [7]): metabolite_detected; Drug metabolism (Liver microsome [8]): metabolite_detected; Drug metabolism (Liver microsome [9]): metabolite_detected; Drug metabolism (Liver microsome [10]): metabolite_detected; Drug metabolism (Liver microsome [11]): metabolite_detected; Drug metabolism [12]: metabolite_detected; Drug metabolism (Liver microsome [13]): metabolite_detected; Drug metabolism [14]: metabolite_not_detected; Km [15]: 14.1 µM; Vmax/Km (Liver microsome [16]): 47.2 µL/min/mg; Vmax/Km [17]: 14.5 µL/min/mg; Vmax (Liver microsome [18]): 1.17 nmol/min/mg; Vmax [19]: 0.65 nmol/min/mg; Km (Liver microsome [20]): 20.4 µM; Vmax/Km (Liver microsome [21]): 57.4 µL/min/mg; Vmax (Liver microsome [22]): 0.59 nmol/min/mg; Vmax (Liver microsome [23]): 1.28 nmol/min/mg; Vmax [24]: 8.39 nmol/min/mg; Vmax/Km (Liver microsome [25]): 129.4 µL/min/mg
